Bioassay records deposited in PubChem BioAssay by Johns Hopkins Ion Channel Center.
Compounds with a hit are over-represented: about 3.7% of the library has one in this group of screens.
hERG protect: compounds protecting human hERG from proarrhythmic drug block; Q12809; CHO-hERG, FluxOR thallium flux, dofetilide IC70 present; activation (rescue from dofetilide block), less the hit threshold, % at 10 µM; 310,000 tested, 0.51% active;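 active = activation above the mean of controls blocked by dofetilide plus 5 SD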;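 note: thallium influx through hERG after potassium depolarization seen as dye fluorescence rise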
KCNK3 inh: human KCNK3 channel inhibition, primary screen | B-score at 10 µM | 340,000 tested, 0.84% active | AID 602410 | O14649 | CHO-KCNK3 thallium flux, FluxOR fluorescence; hits give low values;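 active = B-score under library mean minus 4 SD, starting fluorescence ratio at most library mean plus 5 SD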;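 note: more negative B-score means stronger inhibition of thallium flux through KCNK3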
KCNQ1 inh: inhibitors of human KCNQ1 potassium channel; P51787; CHO-K1 KCNQ1, FluxOR thallium flux fluorescence; hits give high values; B-score at 10 µM; 310,000 tested, 1.3% active; AID 2642;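 active = compounds whose thallium flux B-score, printed positive for inhibition, exceeds three library SD while starting fluorescence stays within three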;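 note: channel opened by potassium depolarization with thallium stimulus after 20 min compound exposure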
Kir21 inh: blocks the mouse Kir2.1 inward-rectifier potassium channel; P35561; HEK293-Kir2.1, FluxOR thallium flux fluorescence; hits give low values; B-score at 10 µM; 310,000 tested, 0.85% active; AID 1672;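 active = fluorescence ratio B-score at or below minus 3 SD of library scores, with starting-brightness B-score within 2 SD, cut at about -4.2 in these data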;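 note: channel flux triggered by added potassium and thallium sulfate stimulus; B-score of peak minus minimum fluorescence over baseline after thallium stimulus; more negative B-score means stronger Kir2.1 block with less thallium influx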
Target sequence (P35561 whole entry, looked up): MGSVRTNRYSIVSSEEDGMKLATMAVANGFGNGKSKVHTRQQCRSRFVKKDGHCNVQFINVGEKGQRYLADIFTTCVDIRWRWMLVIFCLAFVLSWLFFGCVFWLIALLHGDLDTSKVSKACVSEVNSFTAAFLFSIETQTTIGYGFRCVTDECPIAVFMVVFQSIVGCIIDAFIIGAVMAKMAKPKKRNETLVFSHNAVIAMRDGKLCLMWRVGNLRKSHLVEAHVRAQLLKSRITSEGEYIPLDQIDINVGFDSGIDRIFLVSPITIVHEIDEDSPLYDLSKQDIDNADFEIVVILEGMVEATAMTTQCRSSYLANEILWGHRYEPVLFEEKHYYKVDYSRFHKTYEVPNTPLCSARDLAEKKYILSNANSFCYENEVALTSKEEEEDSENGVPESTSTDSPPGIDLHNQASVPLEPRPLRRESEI
KCNQ1 act: potentiators or activators of human KCNQ1 potassium channel | P51787 | CHO-K1 KCNQ1, thallium flux FluxOR fluorescence; hits give high values | B-score at 10 µM | 310,000 tested, 0.35% active | AID 2648;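 active = fluorescence ratio B-score, a plate-corrected score, at least three library SD, with initial intensity B-score within 5 SD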
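Assay system: CHO-K1 cells stably expressing KCNQ1; Medium: assay buffer with matched DMSO; Also added: K+/Tl+ depolarizing stimulus; Dosing: single dose; Timing: dye 90 min, compound 20 min, room temperature; Measured by: kinetic FluxOR thallium fluorescence, 10-s 1-Hz baseline, 110-s post-stimulus read; Read-out: peak-minus-minimum fluorescence over initial fluorescence, negative-control normalized, B-scored.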
KCNK9 inh: inhibitors of human KCNK9 two-pore domain potassium channel. HEK293 KCNK9, FluxOR thallium flux fluorescence; hits give low values. B-score at 10 µM. 310,000 tested, 1.2% active. AID 488922;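 active = ratio B-score over 3 SD below the library mean, with starting fluorescence within 5 SD of its mean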;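 note: negative B-score means less thallium flux so channel inhibition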
Numbers without * were called inactive.

Results for O=C(Cc1cccs1)NC(c1ccccc1)c1ccccc1 ?
hERG protect: -9; KCNK3 inh: inactive; KCNQ1 inh: inactive; Kir21 inh: -0.07; KCNQ1 act: inactive; KCNK9 inh: inactive

Results for Cc1ccc2nc(-c3ccccc3)cc(C(=O)N3CCN(c4ccccc4O)CC3)c2c1 ?
hERG protect: -35; KCNK3 inh: inactive; KCNQ1 inh: 12*; Kir21 inh: 1.7; KCNQ1 act: inactive; KCNK9 inh: inactive

Results for CCOc1ccc2ccccc2c1CNCCc1ccc(S(N)(=O)=O)cc1 ?
hERG protect: -3; KCNK3 inh: inactive; KCNQ1 inh: inactive; Kir21 inh: -4.4*; KCNQ1 act: inactive; KCNK9 inh: inactive

How did COc1ccc(CCN2C(=O)c3cccc4cccc(c34)C2=O)cc1OC do in these assays?
hERG protect: -8; KCNK3 inh: inactive; KCNQ1 inh: inactive; Kir21 inh: -0.03; KCNQ1 act: inactive; KCNK9 inh: inactive

Results for O=c1c(O)c(-c2ccc3c(c2)OCO3)oc2ccccc12 ?
hERG protect: 9.4*; KCNK3 inh: inactive; KCNQ1 inh: inactive; Kir21 inh: -0.35; KCNQ1 act: 33*; KCNK9 inh: inactive

What do the screens show for `CC(C)CNC(=O)C(=O)Nc1ccc2c(c1)N(S(=O)(=O)c1cccs1)CCC2`?
hERG protect: -15; KCNK3 inh: inactive; KCNQ1 inh: inactive; Kir21 inh: 1.1; KCNQ1 act: inactive; KCNK9 inh: inactive

Results for CCOC(=O)c1c(C)n(C)c2ccc(O)c(CN3CCC(C)CC3)c12 ?
hERG protect: -13; KCNK3 inh: inactive; KCNQ1 inh: inactive; Kir21 inh: -2.7; KCNQ1 act: inactive; KCNK9 inh: inactive

How did COc1cc(C(=O)NCCOc2ccc(Cl)cc2)ccc1OCc1c(C)noc1C do in these assays?
KCNK3 inh: inactive

Results for COC(=O)C1=C(C)N(Cc2ccccc2)C(=NCc2cccc(C(F)(F)F)c2)N[C@H]1c1cccc(F)c1 ?
hERG protect: -29; KCNK3 inh: inactive; KCNQ1 inh: inactive; Kir21 inh: -5.6*; KCNQ1 act: inactive; KCNK9 inh: inactive

How did Cc1nc(N2CCN(C)CC2)c2c(C)c(C(=O)Nc3ccc(C)c(F)c3)sc2n1 do in these assays?
hERG protect: -10; KCNK3 inh: inactive; KCNQ1 inh: inactive; Kir21 inh: -6*; KCNQ1 act: inactive; KCNK9 inh: inactive

Results for CCC(=O)Nc1ccccc1C(=O)OCC(=O)c1cccc2ccccc12 ?
hERG protect: -10; KCNK3 inh: -11*; KCNQ1 inh: inactive; Kir21 inh: 1.4; KCNQ1 act: inactive; KCNK9 inh: -7.3*

How did CCCSc1nc(C)cc(C)c1S(C)(=O)=O do in these assays?
hERG protect: -4; KCNK3 inh: inactive; KCNQ1 inh: inactive; Kir21 inh: 1.3; KCNQ1 act: inactive; KCNK9 inh: inactive

Results for CNCc1ccccc1Sc1ccc(OC)cc1 ?
hERG protect: -3; KCNK3 inh: inactive; KCNQ1 inh: inactive; Kir21 inh: 0.29; KCNQ1 act: inactive; KCNK9 inh: inactive

What do the screens show for `O=c1nc2onnc2c(C=NO)[nH]1`?
KCNK3 inh: inactive

How did COc1ccc(C=NNC(=O)c2ccccc2OCc2ccc(F)cc2)c(OC)c1 do in these assays?
KCNK3 inh: -9.9*

What do the screens show for `CC(C)N1CCc2c(sc(NC(=O)c3ccc4ccccc4c3)c2C(N)=O)C1`?
hERG protect: -24; KCNK3 inh: inactive; KCNQ1 inh: inactive; Kir21 inh: -3.8; KCNQ1 act: inactive; KCNK9 inh: -7.9*

What do the screens show for `C[C@H]1CN=C(N(C)C)N1CC1CCCCC1`?
KCNK3 inh: inactive

What do the screens show for `COc1ccc(OCC(O)Cn2c(=N)n(Cc3ccccc3)c3ccccc32)cc1` (stereo unspecified)?
hERG protect: -20; KCNK3 inh: inactive; KCNQ1 inh: inactive; Kir21 inh: -7.3*; KCNQ1 act: inactive; KCNK9 inh: inactive

What do the screens show for `COc1cc(/C=N/N(c2ccccc2)c2ccccc2)ccc1O`?
hERG protect: -2; KCNK3 inh: inactive; KCNQ1 inh: 11*; Kir21 inh: -1.7; KCNQ1 act: inactive; KCNK9 inh: inactive

Results for CC(=O)Nc1ccc(NC(=O)CC2(CC(=O)N3CCOCC3)CCCC2)cc1 ?
KCNK3 inh: inactive

What do the screens show for `N#Cc1cc2c(nc1SCc1ccccc1)CCCCC2`?
hERG protect: -8; KCNK3 inh: inactive; KCNQ1 inh: inactive; Kir21 inh: 0.95; KCNQ1 act: inactive; KCNK9 inh: inactive

What do the screens show for `CCc1ccc(/C=C2\Oc3c(ccc(O)c3CN3CCN(CCO)CC3)C2=O)cc1`?
hERG protect: -29; KCNK3 inh: inactive; KCNQ1 inh: 11*; Kir21 inh: -5.4; KCNQ1 act: inactive; KCNK9 inh: inactive

How did CC(C)CC(O)(c1ccccc1)C(CN1CCOCC1)c1ccccc1 (stereo unspecified) do in these assays?
hERG protect: -6; KCNK3 inh: inactive; KCNQ1 inh: inactive; Kir21 inh: 0.93; KCNQ1 act: inactive; KCNK9 inh: inactive

Results for COCCNCCCOc1ccc(C(C)(C)c2ccccc2)cc1 ?
hERG protect: -6; KCNK3 inh: inactive; KCNQ1 inh: inactive; Kir21 inh: -3.2; KCNQ1 act: inactive; KCNK9 inh: inactive

What do the screens show for `Cc1sc2nc(SCC(=O)NCCCO)n(-c3ccccc3)c(=O)c2c1C`?
hERG protect: -8; KCNK3 inh: inactive; KCNQ1 inh: inactive; Kir21 inh: 0.17; KCNQ1 act: inactive; KCNK9 inh: inactive

What do the screens show for `COc1ccc(CCNC(=O)COc2ccc(N(C)S(=O)(=O)c3ccc(Cl)cc3)cc2)cc1`?
hERG protect: -4; KCNK3 inh: inactive; KCNQ1 inh: inactive; Kir21 inh: -5.9*; KCNQ1 act: inactive; KCNK9 inh: inactive

How did Cc1noc(/C=C/c2ccc(-c3ccccc3Cl)o2)c1[N+](=O)[O-] do in these assays?
hERG protect: -6; KCNK3 inh: inactive; KCNQ1 inh: 7*; Kir21 inh: 0.76; KCNQ1 act: inactive; KCNK9 inh: inactive
